Measurements as given in ChEMBL document CHEMBL1144994, “Metal coordination-based inhibitors of adenylyl cyclase: novel potent P-site antagonists” (J Med Chem, 2003).

target: Adenylate cyclase type 5 (Homo sapiens, UniProt O95622); assay: Inhibitory activity against recombinant human adenylate cyclase 5 expressed in HEK293 cells.; format: cell-based
Method in brief: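 Membranes from HEK293 cells expressing human type V AC (1.4 µg/mL protein), stimulated with 25 nM activated recombinant GsR. Buffer: 60 mM HEPES pH 8.0, 0.6 mM EDTA, 0.01% BSA, 1 mM ATP, 2 mM IBMX, 2 mM MgCl₂. Reaction 30 min at 30 °C. cAMP product quantified by flash plate. Inhibition calculated against compound-free controls.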

Adenylate cyclase type 5, sequence (O95622 whole entry): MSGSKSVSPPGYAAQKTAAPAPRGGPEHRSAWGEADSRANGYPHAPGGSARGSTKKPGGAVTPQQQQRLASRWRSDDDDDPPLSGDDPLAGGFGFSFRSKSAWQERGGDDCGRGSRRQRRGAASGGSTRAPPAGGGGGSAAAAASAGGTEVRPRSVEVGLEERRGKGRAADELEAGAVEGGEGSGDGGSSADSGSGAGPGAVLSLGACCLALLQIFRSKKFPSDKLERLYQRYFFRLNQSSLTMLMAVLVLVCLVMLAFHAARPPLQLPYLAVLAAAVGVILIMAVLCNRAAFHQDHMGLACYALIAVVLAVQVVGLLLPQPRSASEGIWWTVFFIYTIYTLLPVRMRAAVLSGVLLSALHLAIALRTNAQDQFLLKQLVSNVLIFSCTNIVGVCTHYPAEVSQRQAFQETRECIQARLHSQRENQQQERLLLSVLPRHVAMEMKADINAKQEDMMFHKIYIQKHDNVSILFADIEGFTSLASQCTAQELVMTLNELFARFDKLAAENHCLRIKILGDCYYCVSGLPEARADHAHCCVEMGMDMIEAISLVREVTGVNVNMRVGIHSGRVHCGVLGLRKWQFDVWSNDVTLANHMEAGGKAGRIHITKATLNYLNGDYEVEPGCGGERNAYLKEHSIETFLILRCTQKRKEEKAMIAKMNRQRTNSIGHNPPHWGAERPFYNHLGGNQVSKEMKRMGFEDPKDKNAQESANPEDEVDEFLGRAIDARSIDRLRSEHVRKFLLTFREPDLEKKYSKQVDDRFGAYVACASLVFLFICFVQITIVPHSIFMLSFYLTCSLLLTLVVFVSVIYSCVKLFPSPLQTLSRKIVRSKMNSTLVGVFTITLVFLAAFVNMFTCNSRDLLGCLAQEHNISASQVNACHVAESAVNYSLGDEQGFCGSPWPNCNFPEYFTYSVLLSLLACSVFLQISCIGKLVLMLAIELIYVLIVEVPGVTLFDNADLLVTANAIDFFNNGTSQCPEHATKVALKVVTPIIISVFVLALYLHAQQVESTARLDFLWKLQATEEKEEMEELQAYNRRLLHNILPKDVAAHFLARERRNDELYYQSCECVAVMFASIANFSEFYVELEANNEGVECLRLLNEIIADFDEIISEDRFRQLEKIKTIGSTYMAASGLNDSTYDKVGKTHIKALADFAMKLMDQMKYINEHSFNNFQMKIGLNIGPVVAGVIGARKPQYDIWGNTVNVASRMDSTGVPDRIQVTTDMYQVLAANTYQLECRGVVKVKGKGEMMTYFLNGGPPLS

Row | Structure (SMILES) | IC50
1 | Nc1ncnc2c1ncn2[C@H]1C=C[C@H](CC(=O)NO)C1 | 0.4 µM
2 | Nc1ncnc2c1ncn2[C@@H]1CC[C@H](CC(=O)NO)C1 | 55 µM
3 | Nc1ncnc2c1ncn2[C@H]1C=C[C@H](CC(=O)O)C1 | 8.2 µM
4 | Nc1ncnc2c1ncn2[C@H]1C=C[C@@H](C(=O)NO)C1 | 188 µM
5 | Nc1ncnc2c1ncn2[C@@H]1C=C[C@H](CC(=O)NO)C1 | 2.6 µM
6 | Nc1ncnc2c1ncn2[C@@H]1CC[C@@H](CC(=O)NO)C1 | 0.6 µM
7 | Nc1ncnc2c1ncn2[C@@H]1C=C[C@H](CC(=O)O)C1 | 73.2 µM
8 | Nc1ncnc2c1ncn2[C@@H]1CC[C@H](CC(=O)O)C1 | > 200 µM
9 | Nc1ncnc2c1ncn2[C@H]1CC[C@H](CC(=O)O)C1 | > 100 µM
10 | Nc1ncnc2c1ncn2[C@H]1C=C[C@@H](CC(=O)NO)C1 | 16.3 µM
11 | Nc1ncnc2c1ncn2[C@@H]1CC[C@@H](CC(=O)O)C1 | 28.8 µM
12 | Nc1ncnc2c1ncn2[C@@H]1C=C[C@@H](CC(=O)O)C1 | > 200 µM
13 | Nc1ncnc2c1ncn2[C@H]1C=C[C@@H](CC(=O)O)C1 | > 200 µM
14 | Nc1ncnc2c1ncn2[C@H]1CC[C@@H](CC(=O)O)C1 | > 200 µM
15 | Nc1ncnc2c1ncn2[C@@H]1C=C[C@@H](C(=O)NO)C1 | 100 µM
16 | Nc1ncnc2c1ncn2[C@@H]1CC[C@@H](C(=O)NO)C1 (single isomer, unassigned) | 78 µM
17 | Nc1ncnc2c1ncn2[C@H]1CC[C@H](CC(=O)NO)C1 | 9.4 µM
18 | Nc1ncnc2c1ncn2[C@H]1CC[C@@H](C(=O)NO)C1 | 4.6 µM
19 | Nc1ncnc2c1ncn2[C@H]1C=C[C@H](C(=O)NO)C1 | 4.9 µM
20 | Nc1ncnc2c1ncn2[C@@H]1CC[C@H](C(=O)NO)C1 | > 70 µM
21 | Nc1ncnc2c1ncn2[C@H]1CC[C@H](C(=O)NO)C1 (single isomer, unassigned) | 0.2 µM
22 | Nc1ncnc2c1ncn2[C@H]1C=C[C@H](OCC(=O)NO)C1 | 13.6 µM
23 | Nc1ncnc2c1ncn2[C@@H]1C=C[C@H](C(=O)NO)C1 | > 200 µM
24 | Nc1ncnc2c1ncn2[C@@H]1C=C[C@@H](CC(=O)NO)C1 | 4.3 µM
25 | Nc1ncnc2c1ncn2[C@H]1CC[C@@H](CC(=O)NO)C1 | 25.1 µM
26 | Nc1ncnc2c1ncn2[C@H]1CC[C@H](OCC(=O)NO)C1 | 10.8 µM
